Experiments:
[1] = molecular target: Kappa-type opioid receptor (Cavia porcellus, UniProt P41144); experiment: Binding affinity to Opioid receptor kappa 1 in guinea pig cortex using [3H]EKC as radioligand
Mu-type opioid receptor = Mu-type opioid receptor (Rattus norvegicus, UniProt P33535); experiment: Binding affinity to Opioid receptor mu 1 in rat brain using [3H]-NAL as radioligand; type: tissue-based
Method in brief: (§1)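 μ sites labelled with [3H]naloxone in rat brain homogenates. The assay details are given in an earlier report.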

Rattus norvegicus = experiment: Dose (sc) required for a 2-s increase in reaction time in rat tail heat analgesia test; type: functional
Mus musculus = experiment: Dose (sc) required for 50% reduction in frequency of writhing in mouse writhing analgesia test; type: functional
[2] = molecular target: Mu-type opioid receptor (Rattus norvegicus) (UniProt P33535); experiment: Percent displacement of [3H]-NAL from Opioid receptor mu 1 in rat brain at 1000 nM conc. of compound; type: tissue-based
[3] = molecular target: Mu-type opioid receptor (Rattus norvegicus) (UniProt P33535); experiment: Binding affinity to Opioid receptor mu 1 in rat brain using [3H]NAL as radioligand; type: tissue-based; method in brief: as §1
[4] = molecular target: Kappa-type opioid receptor (Cavia porcellus) (UniProt P41144); experiment: Percent displacement of [3H]EKC from Opioid receptor kappa 1 in guinea pig cortex at 100 nM conc. of compound
[5] = molecular target: Mu-type opioid receptor (Rattus norvegicus) (UniProt P33535); experiment: Percent displacement of [3H]NAL from Opioid receptor mu 1 at 1000 nM conc. of compound
[6] = molecular target: Kappa-type opioid receptor (Cavia porcellus) (UniProt P41144); experiment: Percent displacement of [3H]EKC from Opioid receptor kappa 1 at 100 nM conc. of compound
[7] = molecular target: Kappa-type opioid receptor (Cavia porcellus) (UniProt P41144); experiment: Percent displacement of [3H]EKC from Opioid receptor kappa 1 at 1000 nM conc. of compound
[8] = molecular target: Kappa-type opioid receptor (Cavia porcellus) (UniProt P41144); experiment: Percent displacement of [3H]EKC from Opioid receptor kappa 1 in guinea pig cortex at 1000 nM conc. of compound
[9] = molecular target: Mu-type opioid receptor (Rattus norvegicus) (UniProt P33535); experiment: Binding affinity to mu opioid receptor in rat brain using [3H]NAL as radioligand; type: tissue-based; method in brief: as §1
[10] = Mus musculus, sc, read-out: ED50

Sequence of Mu-type opioid receptor (Rattus norvegicus) (P33535 whole entry): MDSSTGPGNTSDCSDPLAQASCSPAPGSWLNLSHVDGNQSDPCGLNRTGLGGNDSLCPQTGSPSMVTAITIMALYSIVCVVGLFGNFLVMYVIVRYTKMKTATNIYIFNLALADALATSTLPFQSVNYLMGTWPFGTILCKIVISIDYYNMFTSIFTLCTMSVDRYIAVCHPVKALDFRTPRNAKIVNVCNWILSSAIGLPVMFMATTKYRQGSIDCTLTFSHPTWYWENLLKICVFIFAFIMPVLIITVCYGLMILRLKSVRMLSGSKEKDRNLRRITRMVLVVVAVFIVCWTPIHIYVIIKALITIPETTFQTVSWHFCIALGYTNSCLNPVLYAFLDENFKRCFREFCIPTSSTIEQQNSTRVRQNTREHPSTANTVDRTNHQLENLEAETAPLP
Sequence of Mu-type opioid receptor (P33535 whole entry): as above
Sequence of Kappa-type opioid receptor (Cavia porcellus) (P41144 whole entry): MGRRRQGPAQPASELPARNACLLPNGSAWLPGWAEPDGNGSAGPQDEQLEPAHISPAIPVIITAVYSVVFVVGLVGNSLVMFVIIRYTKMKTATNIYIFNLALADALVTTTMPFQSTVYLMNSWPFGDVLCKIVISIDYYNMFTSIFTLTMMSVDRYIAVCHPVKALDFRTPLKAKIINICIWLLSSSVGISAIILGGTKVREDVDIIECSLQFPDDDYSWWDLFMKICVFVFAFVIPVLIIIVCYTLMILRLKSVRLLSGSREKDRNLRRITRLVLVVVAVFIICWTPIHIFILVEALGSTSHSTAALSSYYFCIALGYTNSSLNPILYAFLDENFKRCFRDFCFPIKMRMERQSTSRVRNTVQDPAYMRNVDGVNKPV
Sequence of Kappa-type opioid receptor (P41144 whole entry): as above

Compound	Ki [1] [nM]	Ki (Mu-type opioid receptor) [nM]	ED2sec (Rattus norvegicus) [mg/kg]	ED50 (Mus musculus; [10]) [mg/kg]	further results
CC(C)=CCN1CC[C@]2(C)c3cc(O)ccc3C[C@H]1[C@H]2C [(+)-PENTAZOCINE]	75	6.9	2.6	2	
Oc1cccc(C23CCCC[C@H]2CN(CC2CCC2)CC3)c1 (some centres not stated)				0.6	
CN1CCC2(c3ccccc3)CCCC[C@H]2C1 (some centres not stated)			8.8	3.5	
CCCN1CCC2(c3cccc(O)c3)CCCC[C@H]2C1 (single isomer, unassigned; (+))					Displacement [2]: 83%; Displacement [3]: 43%; Displacement [4]: 4%
CCCN1CCC2(c3cccc(O)c3)CCCC[C@H]2C1 (some centres not stated)			1.3	1.5	
Oc1cccc(C23CCCC[C@H]2CN(CC2CC2)CC3)c1 (single isomer, unassigned; (+)) [listing 1 of 2 here]			>50		ED50 (Mus musculus): >50 mg/kg
CN1CC[C@]23c4c5ccc(O)c4O[C@H]2[C@@H](O)C=C[C@H]3[C@H]1C5 [MORPHINE]			0.7	0.9	
Oc1cccc(C23CCCC[C@H]2CN(CC2CC2)CC3)c1 (stereo in doubt; 29)			5.6		ED50 (Mus musculus): 3.3 mg/kg
Oc1cccc(C23CCCC[C@H]2CN(CCc2ccccc2)CC3)c1 (single isomer, unassigned; (-))	89	0.23			
C[C@H]1[C@H]2Cc3ccc(O)cc3[C@]1(C)CCN2CC1CC1 [CYCLAZOCINE]	1.3	1.2		0.07	
CN1CCC2(c3cccc(O)c3)CCCC[C@H]2C1 (single isomer, unassigned; (-))	433	8.9	1.6		ED50 (Mus musculus): 2.1 mg/kg
C=CCN1CCC2(c3cccc(O)c3)CCCC[C@H]2C1 (some centres not stated)			1.4	1	
Oc1cccc(C23CCCC[C@H]2CN(CC2CC2)CC3)c1 (single isomer, unassigned; (-))	2.5	4.2	3		ED50 (Mus musculus): 2.2 mg/kg
CC(C)=CCN1CCC2(c3cccc(O)c3)CCCC[C@H]2C1 (some centres not stated)			1.5	1	
C=CCN1CCC2(c3cccc(O)c3)CCCC[C@H]2C1 (single isomer, unassigned; (+))					Displacement [3]: 15%; Displacement [5]: 42%; Displacement [6]: 2%; Displacement [7]: 16%
CN1CCC2(c3cccc(O)c3)CCCC[C@H]2C1 (single isomer, unassigned; (+))	61	0.96	0.3		ED50 (Mus musculus): 0.4 mg/kg
CCCN1CCC2(c3cccc(O)c3)CCCC[C@H]2C1 (single isomer, unassigned; (-)) [listing 1 of 2 here]					Displacement [8]: 46%; Displacement [4]: 12%
Oc1cccc(C23CCCC[C@H]2CN(CC2CC2)CC3)c1 (single isomer, unassigned; (+)) [listing 2 of 2 here]					Displacement [2]: 35%; Displacement [8]: 32%; Displacement [3]: 4%; Displacement [4]: 5%
C=CCN1CC[C@]23c4c5ccc(O)c4O[C@H]2[C@@H](O)C=C[C@H]3[C@H]1C5 [NALORPHINE]	15	6.5	>100	0.7	
Oc1cccc(C23CCCC[C@H]2CN(CCc2ccccc2)CC3)c1 (single isomer, unassigned; (+))					Displacement [2]: 74%; Displacement [8]: 53%; Displacement [3]: 19%; Displacement [4]: 8%
CN1CCC2(c3cccc(O)c3)CCCC[C@H]2C1 (stereo in doubt; 13)			0.4		ED50 (Mus musculus): 0.5 mg/kg
COc1cccc(C23CCCC[C@H]2CN(C)CC3)c1 (some centres not stated)			3.3	1.2	
CCN1CCC2(c3cccc(O)c3)CCCC[C@H]2C1 (single isomer, unassigned; (+))					Displacement [2]: 70%; Displacement [8]: 15%; Displacement [9]: 34%; Displacement [4]: 0%
CCCN1CCC2(c3cccc(O)c3)CCCC[C@H]2C1 (single isomer, unassigned; (-)) [listing 2 of 2 here]		473			
CCN1CCC2(c3cccc(O)c3)CCCC[C@H]2C1 (some centres not stated)	529	29	>100	18.2	
Oc1cccc(C23CCCC[C@H]2CN(CCc2ccccc2)CC3)c1 (some centres not stated)			0.08	0.3	

From ChEMBL document CHEMBL1124288, “Synthesis and analgesic properties of N-substituted trans-4a-aryldecahydroisoquinolines” (J Med Chem, 1988)
